This is a sample that favours compounds with a hit; in the whole collection about 1.5% have one here.
EBI2 antag = antagonists of human EBI2 receptor; P32249; EBI2 beta-arrestin recruitment, luminescence, 7a,25-OHC stimulated; inhibition, % at 5 µM; 360,000 tested, 0.81% active; AID 651636; in the data active = inhibition above about 38%;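 also: enzyme fragment complementation signal reports receptor beta-arrestin coupling in cells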
CCR6 antagonist = blocks CCL20-driven beta-arrestin recruitment at human CCR6. P51684. CHO-K1 CCR6 PathHunter beta-arrestin, luminescence, CCL20-stimulated. inhibition, % at 20 µM. 340,000 tested, 0.49% active. AID 493098;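 active = compounds whose inhibition of the agonist-driven luminescence signal at 20 µM reaches about 50%, limit read from the data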;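 also: cells stimulated with CCL20 at 14 nM final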
Target sequence (P51684 whole entry, looked up): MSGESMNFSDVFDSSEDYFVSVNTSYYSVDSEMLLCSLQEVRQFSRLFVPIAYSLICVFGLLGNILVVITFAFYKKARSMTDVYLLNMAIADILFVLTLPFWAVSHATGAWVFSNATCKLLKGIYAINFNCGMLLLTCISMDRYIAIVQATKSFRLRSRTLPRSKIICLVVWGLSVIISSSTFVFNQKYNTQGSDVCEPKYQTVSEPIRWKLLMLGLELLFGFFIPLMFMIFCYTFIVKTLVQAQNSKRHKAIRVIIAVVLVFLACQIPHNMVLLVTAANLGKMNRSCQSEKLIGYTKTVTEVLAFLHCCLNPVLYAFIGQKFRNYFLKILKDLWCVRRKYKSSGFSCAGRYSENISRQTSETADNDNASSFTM
APJ ag = APJ receptor agonism | P35414 | CHO-K1 APJ PathHunter beta-arrestin, luminescence; 0% DMSO wells, 100% apelin | activation, % at 20 µM | 330,000 tested, 0.11% active | AID 2520;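 active = activation more than six SD over the plate average, tested at 20 µM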
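Test system: CHO-K1 APJ beta-arrestin complementation cell line. Amount: cell density 1000 per well. Controls: DMSO negative, 10 nM Apelin-13 positive. Signal: luminescent beta-gal fragment complementation, chemiluminescent substrate. Read-out basis: agonist-driven arrestin binding to APJ. Timing: compound stimulation 90 min at 25 °C, detection 60 min.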
iPSC survival up = enhancers of human iPSC single-cell survival; hiPSC single-cell survival, ATPlite luminescence; 100% = ROCK inhibitor wells, 0% = DMSO; survival enhancement, % at 20 µM; 360,000 tested, 0.044% active; in the data active = survival enhancement above about 18%;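 also: cells exposed to compounds for 16 hours before the ATP read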
CXCR6 inh = blocks human CXCR6 beta-arrestin recruitment; inhibition, % at 20 µM; O00574; CHO-K1 PathHunter CXCR6 beta-arrestin, luminescence; 360,000 tested, 0.36% active; AID 602244; in the data active = inhibition above about 34%, passing the limit was not always enough;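 also: antagonist mode with CXCL16 agonist at 10 nM final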
APJ antagonist = antagonists of human APJ apelin receptor | P35414 | CHO-K1 APJ beta-arrestin complementation, luminescence | inhibition, % at 20 µM | 330,000 tested, 0.32% active;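 active = inhibition above about 40% at 20 µM, limit read from the data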;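 also: cells challenged with 10 nM apelin-13 agonist together with compound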
APJ antag conf = APJ receptor antagonism confirmation; shares compounds with APJ antagonist; inhibition, % at 20 µM; 950 tested, 66% active; APJ beta-arrestin recruitment, luminescence, antagonist mode; AID 2766; in the data active = inhibition above about 50%
Of the large screens only hits and unclear results are named; the others gave an inactive call (follow-up assays come after a bar, where shown).

COc1ccc(S(=O)(=O)N2CCC(C(=O)N[C@@H](C)C(=O)NCc3ccncc3)CC2)cc1	none
Cc1cccc(NC(=S)N/N=C2/CCCCc3ccccc32)c1	APJ antagonist 48 | APJ antag conf 93
COc1ccc(C(=O)Nc2nc(C)cc(C)n2)cc1[N+](=O)[O-]	none
COc1cccc(C(=O)Nc2ccc3c(c2)C(=O)N(CC2CCCO2)C3=O)c1 (stereo not drawn)	none
CN(C(=O)COC(=O)/C=C/c1ccc(C(F)(F)F)cc1)c1c(N)n(Cc2ccccc2)c(=O)[nH]c1=O	none
N#CC(c1cccc(Cl)c1)c1ccc2c(C(F)(F)F)cc(C(F)(F)F)nc2n1 (stereo not drawn)	APJ antagonist 46 | APJ antag conf 76
Cc1nn(-c2ccccc2)c(C)c1NC(=O)COC(=O)C1CC(=O)N(CCc2ccccc2)C1 (stereo not drawn)	none
O=C(CSc1ccccc1)N1CCN(S(=O)(=O)c2ccccc2)CC1	none
CCN1/C(=C/c2ccc3ccccc3[n+]2CC)C=Cc2ccccc21	CCR6 antagonist 61.5, CXCR6 inh 54.9, APJ antagonist 53.6 | APJ antag conf 94.5
COc1ccc(CCNC(=O)c2cccc(NS(=O)(=O)c3ccccc3F)c2)cc1OC	none
COc1cc(/C=C2/C(=O)NN(c3ccccc3)C2=O)cc(Br)c1O	none
Cc1c(NS(=O)(=O)c2ccc(Cl)c(C(=O)OCC(=O)NCc3ccco3)c2)c(=O)n(-c2ccccc2)n1C	APJ antagonist 48.7 | APJ antag conf inactive
CCN(CC)c1ccc(NC(=O)c2ccc3c(c2)OCO3)cc1	none
O=C(COC(=O)c1cnccn1)c1ccc(Cl)c([N+](=O)[O-])c1	CCR6 antagonist 87.0, CXCR6 inh 54.2, APJ antagonist 90.6 | APJ antag conf 140.3
CCCCOc1ccc(C(=O)NCC(=O)NC(C)CCc2ccccc2)cc1 (stereo not drawn)	none
O=C(C1=C(O)C(=O)N(CCN2CCOCC2)C1c1ccco1)c1cc2ccccc2o1 (stereo not drawn)	APJ antagonist 50 | APJ antag conf inactive
O=C(COc1ccccc1Cl)N1CCN(c2ccc([N+](=O)[O-])c(N3CCCCC3)c2)CC1	none
COc1ccc(N=Nc2ccc(O)c3ncccc23)cc1	APJ antagonist 45.7 | APJ antag conf 83.6
COc1cccc(N=Nc2ccc(O)c3ncccc23)c1	CCR6 antagonist 60.1, CXCR6 inh 90.3, APJ antagonist 66.3 | APJ antag conf 96.4
Cc1ccc(C(=O)CNc2ccccc2)cc1	CCR6 antagonist 83, CXCR6 inh 47, APJ antagonist 44 | APJ antag conf 110
COc1ccccc1NC(=O)CCC(=O)OCC(=O)c1ccc(C)c([N+](=O)[O-])c1	APJ antagonist 50 | APJ antag conf 62
CCOC(=O)c1c(C)[nH]c(C)c1C(=O)Cn1nnc(-c2ccccc2C)n1	APJ antagonist 46.4 | APJ antag conf inactive
CN(C(=O)c1ccc(NC(=O)Cc2ccc([N+](=O)[O-])cc2)cc1)C1CCCC1	none
COc1ncnc2c1ncn2CCCN(C)CCc1ccccn1	none (no result: CCR6 antagonist, APJ ag, APJ antagonist)
CCOc1ncccc1C(=O)OCC(=O)NC1CCCCCC1	none
Nc1c(Cl)cc(C2=NCCn3c2c2ccc(C(F)(F)F)cc2[n+]3[O-])cc1Cl	none
CC(=O)Nc1ccc(Nc2ncnc3ccccc23)cc1	APJ antagonist 42.7 (no result: EBI2 antag, CCR6 antagonist, iPSC survival up, CXCR6 inh) | APJ antag conf inactive
N#Cc1nc(COc2ccc(F)cc2)oc1N1CCN(Cc2ccccc2)CC1	none
O=[N+]([O-])c1cc(S(=O)(=O)Nc2cccc(Cl)c2)ccc1N/N=C/c1ccc(N2CCOCC2)cc1	CCR6 antagonist 50.3, APJ antagonist 48.5 | APJ antag conf 95.5
OC[C@@H]1CN(Cc2ccc(-c3ccccc3)cc2)C[C@H](n2cnc3c(N4CCCC4)ncnc32)O1	none (no result: CCR6 antagonist, APJ ag, APJ antagonist)
Cc1ccc(NC(=O)COC(=O)C2=NN(c3ccccc3)C(=O)CC2)c(Br)c1	none
CCOC(=O)c1cc(-c2cc(OC)c(OC)c(OC)c2)nc2c1c(=O)[nH]c(=O)n2Cc1ccccc1	APJ antagonist 55 | APJ antag conf inactive
COc1ccc(N(C(=O)Cn2nnc(-c3ccc(Cl)cc3)n2)C(C(=O)NCC2CCCO2)c2ccncc2)cc1 (stereo not drawn)	none
COc1ccc(NC(=S)Nc2cccc3cnccc23)cc1	none
CCN(CC)S(=O)(=O)c1ccc(C(=O)Nc2cc(S(=O)(=O)N3CCOCC3)ccc2N2CCN(C)CC2)cc1	none (no result: APJ ag, APJ antagonist)
Cc1ccc(-c2cnc(C(O)c3cc(F)cc(Cl)c3)[nH]2)cc1 (stereo not drawn)	none (no result: CCR6 antagonist, APJ ag, APJ antagonist)
Oc1ccc(Cl)cc1C1=NNC(c2cccs2)C1 (stereo not drawn)	none
CCOc1ccc(N=C2NC(=O)S/C2=C\c2ccc(N(C)C)cc2)cc1	APJ antagonist 43 | APJ antag conf 61
Cc1ccc(C(=O)CNc2ccccc2C)cc1	CCR6 antagonist 86, CXCR6 inh 58, APJ antagonist 76 | APJ antag conf 120
COC(=O)C1=C(C(=O)OC)[C@]2([C@H]3CCCCN[C@@H](Cc4ccccc4)C(=O)N3Cc3ccccc3)C=C[C@H]1O2	none
Cc1cccc(N2CCN(C(=O)CNC(=O)Cc3ccccc3)CC2)c1C	none
CCOC(=O)CCC(=O)Nc1cccc([N+](=O)[O-])c1	none
CCOc1ccc(N2C(=O)CC(Cc3ccc(Br)cc3)C2=O)cc1 (stereo not drawn)	APJ antagonist 65 | APJ antag conf inactive
Cc1ccc(C(=O)CNc2cccc([N+](=O)[O-])c2)cc1	APJ antagonist 55 | APJ antag conf inactive
CC(C)(C)OC(=O)NCc1ccc(CNC(=O)c2[nH]cnc2C(=O)NC2CCN(C(=O)OC(C)(C)C)CC2)cc1	none
COc1cc(/C=C2/C(=O)N(c3ccc(C(=O)O)cc3)N=C2C)cc(OC)c1O	CCR6 antagonist 68.7, CXCR6 inh 40.2, APJ antagonist 58.8 | APJ antag conf 94.5
CCOC(=O)c1c(NC(N)=O)sc(C)c1C	none
Cc1ccc(C(=O)COC(=O)CCS(=O)(=O)c2ccccc2)cc1[N+](=O)[O-]	none
COc1cc(C(=O)NC(=S)Nc2ccccc2[N+](=O)[O-])cc(OC)c1OC	none
CCOc1ncccc1C(=O)Nc1ccc(S(=O)(=O)N2CC(C)CC(C)C2)cc1 (stereo not drawn)	none
COc1ccc(NC(=O)C2(C)Cc3c(-c4ccc(NC(C)=O)cc4)ccnc3O2)cc1OC (stereo not drawn)	none (no result: CCR6 antagonist, APJ ag, APJ antagonist)
COc1cccc(NC(=O)COc2ccc(C(=S)N3CCN(C)CC3)cc2OC)c1	none
Cc1ccc(C(=O)COC(=O)CCC(=O)NC2CCCCC2)cc1[N+](=O)[O-]	APJ antagonist 49 | APJ antag conf inactive
Nc1ccc(-c2c3ccc(=O)cc-3oc3cc(O)ccc23)cc1C(=O)O	APJ antagonist 40.5 | APJ antag conf inactive
O=C(COC(=O)c1cccnc1)c1ccc(Cl)c(Cl)c1	CCR6 antagonist 81.0, APJ antagonist 84.7 | APJ antag conf 77.8
OC[C@@H]1CN(CCN2CCOCC2)C[C@H](n2cnc3c(NC4CCC4)ncnc32)O1	none (no result: CCR6 antagonist, APJ ag, APJ antagonist)

Bioassay records deposited in PubChem by Sanford-Burnham Center for Chemical Genomics.
